# Assay results published in ChEMBL document CHEMBL1914346, “Discovery and synthesis of novel substituted benzocoumarins as orally active lipid modulating agents” (Bioorg Med Chem Lett, 2011).
# System: Syrian golden hamster
# Test: Antidyslipidemic activity in high fat diet-fed dyslipidemic syrian golden hamster model assessed as decrease in serum total cholesterol level at 10 mg/kg, po administered once daily for 7 days relative to vehicle treated control
# Type: functional, Mesocricetus auratus
# Design: scale not given: the % may be the effect or the level left
# Conditions: not given
# In short: (§1)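 Male Golden Syrian hamsters, 12 weeks old, 110 ± 10 g, eight per group, fed high-fat diet plus fructose daily on days 1–10. Oral dosing once daily on days 4–10 in 0.1% gum acacia; HFD-fed vehicle animals served as controls. After the last dose, retro-orbital blood was taken into EDTA and plasma lipids were measured enzymatically on an autoanalyzer. Results are % change versus HFD controls; t-test/ANOVA, p<0.05.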
row,SMILES,Activity [%]
1,Cc1cc(=O)oc2c3c(ccc12)C(=O)/C(=C/NCCCO)C=C3C=O,26
2,COc1cccc(CN/C=C2\C=C(C=O)c3c(ccc4c(C)cc(=O)oc34)C2=O)c1,47
3,Cc1cccc(C)c1N/C=C1\C=C(C=O)c2c(ccc3c(C)cc(=O)oc23)C1=O,30
4,Cc1cc(=O)oc2c3c(ccc12)C(=O)/C(=C/NC12CC4CC(CC(C4)C1)C2)C=C3C=O,48
5,Cc1cc(=O)oc2c3c(ccc12)C(=O)/C(=C/NCCCl)C=C3C=O,17
6,Cc1cc(=O)oc2c3c(ccc12)C(=O)/C(=C/Nc1ccccc1O)C=C3C=O,3

# System: Syrian golden hamster
# Test: Antidyslipidemic activity in high fat diet-fed dyslipidemic syrian golden hamster model assessed as increase in serum ratio of serum HDL/total cholesterol level at 10 mg/kg, po administered once daily for 7 days relative to vehicle treated control
# Type: functional, Mesocricetus auratus
# Conditions: not given
# In short: as §1
row,SMILES,Activity [%]
1,Cc1cc(=O)oc2c3c(ccc12)C(=O)/C(=C/NCCCO)C=C3C=O,39
2,COc1cccc(CN/C=C2\C=C(C=O)c3c(ccc4c(C)cc(=O)oc34)C2=O)c1,93
3,Cc1cccc(C)c1N/C=C1\C=C(C=O)c2c(ccc3c(C)cc(=O)oc23)C1=O,43
4,Cc1cc(=O)oc2c3c(ccc12)C(=O)/C(=C/NC12CC4CC(CC(C4)C1)C2)C=C3C=O,93
5,Cc1cc(=O)oc2c3c(ccc12)C(=O)/C(=C/NCCCl)C=C3C=O,9
6,Cc1cc(=O)oc2c3c(ccc12)C(=O)/C(=C/Nc1ccccc1O)C=C3C=O,19

# System: Syrian golden hamster
# Test: Toxicity in syrian golden hamster
# Type: organism-based, Mesocricetus auratus
# Conditions: in vivo
# In short: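 HFD-fed male Golden Syrian hamsters, eight per group, dosed orally at 10 mg/kg once daily for 7 days in 0.1% gum acacia. Body weight was recorded daily and food intake was monitored, then compared with HFD vehicle controls.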
row,SMILES,Activity
1,Cc1cc(=O)oc2c3c(ccc12)C(=O)/C(=C/NCCCO)C=C3C=O,Non-toxic
2,COc1cccc(CN/C=C2\C=C(C=O)c3c(ccc4c(C)cc(=O)oc34)C2=O)c1,Non-toxic
3,Cc1cccc(C)c1N/C=C1\C=C(C=O)c2c(ccc3c(C)cc(=O)oc23)C1=O,Non-toxic
4,Cc1cc(=O)oc2c3c(ccc12)C(=O)/C(=C/NC12CC4CC(CC(C4)C1)C2)C=C3C=O,Non-toxic
5,Cc1cc(=O)oc2c3c(ccc12)C(=O)/C(=C/NCCCl)C=C3C=O,Non-toxic
6,Cc1cc(=O)oc2c3c(ccc12)C(=O)/C(=C/Nc1ccccc1O)C=C3C=O,Non-toxic

# System: not listed separately
# Test: Antioxidant activity assessed as trolox equivalent by TEAC assay
# Type: functional
# Conditions: not given
row,SMILES,Activity [mM]
1,Cc1cc(=O)oc2c3c(ccc12)C(=O)/C(=C/NCCCO)C=C3C=O,1.46
2,COc1cccc(CN/C=C2\C=C(C=O)c3c(ccc4c(C)cc(=O)oc34)C2=O)c1,1.26
3,Cc1cccc(C)c1N/C=C1\C=C(C=O)c2c(ccc3c(C)cc(=O)oc23)C1=O,0.99
4,Cc1cc(=O)oc2c3c(ccc12)C(=O)/C(=C/NC12CC4CC(CC(C4)C1)C2)C=C3C=O,0.99
5,O=C1O[C@H]([C@@H](O)CO)C(O)=C1O,3.13
6,Cc1cc(=O)oc2c3c(ccc12)C(=O)/C(=C/NCCCl)C=C3C=O,0.38
7,Cc1cc(=O)oc2c3c(ccc12)C(=O)/C(=C/Nc1ccccc1O)C=C3C=O,0.36

# System: Syrian golden hamster
# Test: Antidyslipidemic activity in high fat diet-fed dyslipidemic syrian golden hamster model assessed as increase in serum HDL level at 10 mg/kg, po administered once daily for 7 days relative to vehicle treated control
# Type: functional, Mesocricetus auratus
# Conditions: not given
# In short: as §1
row,SMILES,Activity [%]
1,Cc1cc(=O)oc2c3c(ccc12)C(=O)/C(=C/NCCCO)C=C3C=O,3
2,COc1cccc(CN/C=C2\C=C(C=O)c3c(ccc4c(C)cc(=O)oc34)C2=O)c1,3
3,Cc1cccc(C)c1N/C=C1\C=C(C=O)c2c(ccc3c(C)cc(=O)oc23)C1=O,1
4,Cc1cc(=O)oc2c3c(ccc12)C(=O)/C(=C/NC12CC4CC(CC(C4)C1)C2)C=C3C=O,1
5,Cc1cc(=O)oc2c3c(ccc12)C(=O)/C(=C/NCCCl)C=C3C=O,19
6,Cc1cc(=O)oc2c3c(ccc12)C(=O)/C(=C/Nc1ccccc1O)C=C3C=O,15

# System: Syrian golden hamster
# Test: Antidyslipidemic activity in high fat diet-fed dyslipidemic syrian golden hamster model assessed as decrease in serum triglyceride level at 10 mg/kg, po administered once daily for 7 days relative to vehicle treated control
# Type: functional, Mesocricetus auratus
# Design: scale not given: the % may be the effect or the level left
# Conditions: not given
# In short: as §1
row,SMILES,Activity [%]
1,Cc1cc(=O)oc2c3c(ccc12)C(=O)/C(=C/NCCCO)C=C3C=O,50
2,COc1cccc(CN/C=C2\C=C(C=O)c3c(ccc4c(C)cc(=O)oc34)C2=O)c1,52
3,Cc1cccc(C)c1N/C=C1\C=C(C=O)c2c(ccc3c(C)cc(=O)oc23)C1=O,16
4,Cc1cc(=O)oc2c3c(ccc12)C(=O)/C(=C/NC12CC4CC(CC(C4)C1)C2)C=C3C=O,48
5,Cc1cc(=O)oc2c3c(ccc12)C(=O)/C(=C/NCCCl)C=C3C=O,47
6,Cc1cc(=O)oc2c3c(ccc12)C(=O)/C(=C/Nc1ccccc1O)C=C3C=O,42

# System: Syrian golden hamster
# Test: Antidyslipidemic activity in high fat diet-fed dyslipidemic syrian golden hamster model assessed as decrease in serum LDL level at 10 mg/kg, po administered once daily for 7 days relative to vehicle treated control
# Type: functional, Mesocricetus auratus
# Design: scale not given: the % may be the effect or the level left
# Conditions: not given
# In short: as §1
row,SMILES,Activity [%]
1,Cc1cc(=O)oc2c3c(ccc12)C(=O)/C(=C/NCCCO)C=C3C=O,21
2,COc1cccc(CN/C=C2\C=C(C=O)c3c(ccc4c(C)cc(=O)oc34)C2=O)c1,59
3,Cc1cccc(C)c1N/C=C1\C=C(C=O)c2c(ccc3c(C)cc(=O)oc23)C1=O,40
4,Cc1cc(=O)oc2c3c(ccc12)C(=O)/C(=C/NC12CC4CC(CC(C4)C1)C2)C=C3C=O,59
5,Cc1cc(=O)oc2c3c(ccc12)C(=O)/C(=C/NCCCl)C=C3C=O,14

# System: Syrian golden hamster
# Test: Antidyslipidemic activity in high fat diet-fed dyslipidemic syrian golden hamster model assessed as increase in serum LDL level at 10 mg/kg, po administered once daily for 7 days relative to vehicle treated control
# Type: functional, Mesocricetus auratus
# Conditions: not given
# In short: as §1
row,SMILES,Activity [%]
1,Cc1cc(=O)oc2c3c(ccc12)C(=O)/C(=C/Nc1ccccc1O)C=C3C=O,12
